Data on 1 molecule can be found in ChEMBL document CHEMBL3393048, “Discovery of potent cytotoxic ortho-aryl chalcones as new scaffold targeting tubulin and mitosis with affinity-based fluorescence” (J Med Chem, 2014).

As usually defined, the IC50 is the concentration that inhibits the measured activity by half.

Assay [1] deals with A549. Description: Induction of apoptosis in human A549 cells assessed as late apoptotic cells at 1 uM after 48 hrs by Annexin V-FITC/propidium iodide staining-based flow cytometry (reference value: 0.10%). Format: functional.
Assay [2] concerns A549. Description: Induction of apoptosis in human A549 cells assessed as early apoptotic cells at 0.5 uM after 48 hrs by Annexin V-FITC/propidium iodide staining-based flow cytometry (reference value: 0.47%). It is filed as functional. (In general: Flow cytometry measures light scatter and fluorescence of single cells or particles in a stream.)
Assay [3] has as its system A549. Description: Induction of apoptosis in human A549 cells assessed as early apoptotic cells at 0.25 uM after 48 hrs by Annexin V-FITC/propidium iodide staining-based flow cytometry (reference value: 0.47%). It is filed as functional.
The test system of assay [4] is A549. Description: Induction of apoptosis in human A549 cells assessed as late apoptotic cells at 0.75 uM after 48 hrs by Annexin V-FITC/propidium iodide staining-based flow cytometry (reference value: 0.10%). Format: functional.
The next assay relates to A2780. Description: Antiproliferative activity against human A2780 cells after 48 hrs by SRB method. It is filed as functional, cell-based. The settings on record: A2780, 48 h. Summed up: (§1)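 SRB assay. Cells in DMEM high glucose with 10% FBS were seeded at 5000/well and grown 24 h; a day-0 plate was fixed at that point. Compounds were added in triplicate for 48 h. IC50 came from nonlinear regression of dose–response curves from at least two independent experiments.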
(In general: In SRB staining, fixed cells bind dye roughly in proportion to their protein.)

For assay [5], the system named is A549. Description: Induction of apoptosis in human A549 cells assessed as viable cells at 1 uM after 48 hrs by Annexin V-FITC/propidium iodide staining-based flow cytometry (reference value: 99.37%). The settings on record: A549, 48 h, read-out: Activity. It is filed as functional.
The test system of assay [6] is A549. The assay is described as follows: Induction of apoptosis in human A549 cells assessed as necrotic cells at 0.25 uM after 48 hrs by Annexin V-FITC/propidium iodide staining-based flow cytometry (reference value: 0.06%). Format: functional.
The target of the next assay is Tubulin. Description: Inhibition of tubulin polymerization (unknown origin) by DAPI staining-based fluorescence microscopy. It is filed as protein-complex assay, Homo sapiens. Summed up: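 Purified tubulin (99% pure; 20 μM as supplied) mixed with compound in general tubulin buffer (80 mM PIPES pH 6.9, 2.0 mM MgCl₂, 0.5 mM EGTA) with 1 mM GTP, 20% glycerol and DAPI reporter. Polymerization tracked kinetically at 37 °C as fluorescence rise (ex 360, em 450 nm). Duplicate wells per concentration. IC50 from at least two independent experiments.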

In assay [7] the test system is A549. Description: Drug resistance index, ratio of IC50 for cis-platinum-resistant human A549 cells to IC50 for human A549 cells. Format: functional. Summed up: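 Drug resistance index = IC50 in the resistant line / IC50 in its parental line. […] Pairs: A549/CDDP vs A549, MCF-7/DOX vs MCF-7, A2780/TAX vs A2780, HCT-8/VCT vs HCT-8.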
Assay [8] in a line: Antiproliferative activity against human CNE2 cells after 48 hrs by SRB method. Format: functional, cell-based. The settings on record: CNE-2, 48 h. Summed up:
as §1

For assay [9], the system named is A549. The assay is described as follows: Induction of apoptosis in human A549 cells assessed as viable cells at 0.75 uM after 48 hrs by Annexin V-FITC/propidium iodide staining-based flow cytometry (reference value: 99.37%). Format: functional. The settings on record: A549, 48 h, read-out: Activity.

Regarding `CN(C)c1ccc(/C=C/C(=O)c2ccccc2-c2ccc(F)cc2)cc1`, the Activity came out at 42.86% in the assay with A549 [1]; 33.86% in the assay on A549 [2]; 34.67% in the assay on A549 [3]; 45.45% with A549 [4]; 4.95% with A549 [6]. For the same molecule, the IC50 with A2780 worked out at 0.094 µM; on Tubulin, 3.6 µM; in assay [8], 0.03 µM. Besides, the viability at 1 µM with A549 [5] came to 8.21%. In the assay with A549 [7], the “Ratio IC50” value was determined as 1.6. Moreover, in the assay on A549 [9], the viability at 0.75 µM was 8.57%.
